The values below come from ChEMBL document CHEMBL2069182, “Discovery and optimization of a novel series of GPR142 agonists for the treatment of type 2 diabetes mellitus” (Bioorg Med Chem Lett, 2012).

For series [1], the target named is CYP2D6 (Homo sapiens, UniProt P10635). Kind of series: Inhibition of CYP2D6 at 3 uM. In kind it is ADME.
A short description of series [2]: Metabolic stability in human liver microsomes assessed as compound remaining after 30 mins. In kind it is ADME, Microsome. The settings on record: read-out: Stability. Summed up: (§1)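 Human or rat liver microsomes incubated with compound for 30 min; percent parent remaining quantified by LC/MS in a high-throughput format.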
(Liver microsomes are a subcellular fraction often used to study metabolism.)

Series [3] is described as follows: Oral bioavailability in rat at 2 mg/kg. The class given is ADME, organism-based. The note with it: in vivo. The procedure, abridged:
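Rats given 2.0 mg/kg po; bioavailability (%F) determined against iv dosing at 0.5 mg/kg.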

The target of series [4] is T1, Probable G-protein coupled receptor 142 (Homo sapiens, UniProt Q7Z601).
T1 sequence (Q7Z601 whole entry): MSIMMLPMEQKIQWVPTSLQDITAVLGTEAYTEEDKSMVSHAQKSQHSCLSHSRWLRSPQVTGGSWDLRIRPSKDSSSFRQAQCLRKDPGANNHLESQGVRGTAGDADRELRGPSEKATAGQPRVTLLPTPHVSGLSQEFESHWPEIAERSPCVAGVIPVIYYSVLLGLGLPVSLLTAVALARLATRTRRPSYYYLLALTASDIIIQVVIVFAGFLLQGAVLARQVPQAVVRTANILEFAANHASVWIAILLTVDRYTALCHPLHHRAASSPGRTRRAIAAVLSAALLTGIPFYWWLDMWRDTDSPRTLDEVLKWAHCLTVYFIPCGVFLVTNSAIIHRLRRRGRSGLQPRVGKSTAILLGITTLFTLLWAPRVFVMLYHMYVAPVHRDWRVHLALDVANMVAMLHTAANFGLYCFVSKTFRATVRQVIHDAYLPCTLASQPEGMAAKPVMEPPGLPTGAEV
Kind of series: Agonist activity at human GPR142 expressed in HEK293 cells assessed as inositol phosphate accumulation using [3H]-inositol after 1 hr by scintillation counting. In kind it is functional, cell-based. The procedure, abridged:
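HEK293 cells plated at 25,000/well, next day (80–90% confluent) transfected with 100 ng receptor plasmid per well by Lipofectamine; after 6 h switched to inositol-free DMEM/10% dialyzed FCS with 1 µCi/mL [3H]-inositol overnight. Washed in HBSS, then compound dilutions (DMSO) in HBSS/0.01% BSA plus 10 mM LiCl, 37 °C, 1 h. Lysed in ice-cold 20 mM formic acid, 4 °C 5 h, then yttrium silicate SPA beads, scintillation counting. Emax as % of maximal response to 10 mM tryptophan.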

Series [5] is described as follows: Volume of distribution at steady state in rat at 0.5 mg/kg, iv. The settings on record: in vivo, read-out: Vdss. In kind it is ADME, organism-based. More on the design: dose 0.5 mg/kg, route intravenous. Summed up:
(§2)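 Rats dosed iv at 0.5 mg/kg; clearance, steady-state volume of distribution and mean residence time derived.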

Series [6] is described as follows: Mean residence time in rat at 0.5 mg/kg, iv. In kind it is ADME, organism-based. More on the design: dose 0.5 mg/kg, route intravenous. The settings on record: in vivo. The procedure, abridged: as §2
Series [7] addresses Cytochrome P450 2D6 (Homo sapiens, UniProt P10635). Kind of series: Inhibition of CYP2D6. In kind it is ADME.
Series [8] concerns the target CYP3A4 (Homo sapiens, UniProt P08684). Nature of the series: Inhibition of CYP3A4 at 3 uM. In kind it is ADME.
Series [9] has as its target T1, Probable G-protein coupled receptor 142. Kind of series: Agonist activity at human GPR142 expressed in HEK293 cells assessed as inositol phosphate accumulation using [3H]-inositol after 1 hr by scintillation counting in presence of human serum. The class given is functional, cell-based. Summed up:
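Same transfected HEK293 [3H]-inositol IP accumulation protocol as buffer assay, but compound incubation (10 mM LiCl, 37 °C, 1 h) run in 100% human serum instead of HBSS/0.01% BSA. Formic acid lysis, SPA bead scintillation read-out. Emax expressed as % of maximal 10 mM tryptophan response.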

Series [10] concerns Rattus norvegicus. Nature of the series: Clearance in rat at 0.5 mg/kg, iv. In kind it is ADME, organism-based. The arrangement: dose 0.5 mg/kg, route intravenous. The note with it: in vivo. The procedure, abridged:
as §2

Series [11] has as its target T2, Probable G-protein coupled receptor 142 (Homo sapiens) (UniProt Q7Z601).
T2 sequence (whole entry): T1 sequence (Q7Z601 whole entry)
Nature of the series: Agonist activity at human GPR142 expressed in HEK293 cells assessed as inositol phosphate accumulation using [3H]-inositol after 1 hr by scintillation counting in presence of human serum relative to tryptophan. In kind it is functional, cell-based. Summed up:
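Transiently transfected HEK293 cells were labelled overnight with 1 µCi/mL tritiated inositol, then given graded compound in 100% human serum (in place of HBSS/0.01% BSA) with 10 mM LiCl for 1 h at 37 °C. Lysis was in ice-cold 20 mM formic acid, with SPA-bead scintillation read-out. EC50 given; Emax as % of maximal tryptophan response.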

Series [12] is described as follows: Metabolic stability in rat liver microsomes assessed as compound remaining after 30 mins. In kind it is ADME, Microsome. The note with it: read-out: Stability. The procedure, abridged:
as §1

Series [13] concerns the target Cytochrome P450 3A4 (Homo sapiens, UniProt P08684). Kind of series: Inhibition of CYP3A4. The class given is ADME.
For series [14], the target named is T2, Probable G-protein coupled receptor 142 (Homo sapiens). Nature of the series: Agonist activity at human GPR142 expressed in HEK293 cells assessed as inositol phosphate accumulation using [3H]-inositol after 1 hr by scintillation counting relative to tryptophan. In kind it is functional, cell-based. Summed up: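 HEK293 cells on poly-D-lysine were transfected next day with 100 ng receptor plasmid/well, then labelled overnight with 1 µCi/mL [3H]-inositol in inositol-free DMEM/10% dialyzed FCS. Cells got graded compound in HBSS/0.01% BSA with 10 mM LiCl for 1 h at 37 °C. They were lysed in ice-cold 20 mM formic acid and counted with yttrium silicate SPA beads. EC50 given; Emax as % of maximal tryptophan response at 10 mM.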

For series [15], the system named is Hepatocyte. Kind of series: Clearance in rat hepatocytes assessed per 10^-6 cells. In kind it is ADME, cell-based.
Series [16] in a line: Half life in rat hepatocytes. In kind it is ADME, cell-based, Liver, Hepatocyte.
Series [17] addresses Cytochrome P450 2C9 (Homo sapiens, UniProt P11712). Nature of the series: Inhibition of CYP2C9. In kind it is ADME.

A value given as a limit tells only on which side of the number the result lay.

One may read the inhibition as the drop in the measured response relative to a control, in per cent. Read a low inhibition as a weak effect. A word on the bioavailability: it is the share of a dose that reaches the circulation, judged against a reference dose that is usually intravenous. A lower bioavailability goes with little systemic uptake. A word on the EC50: it is the concentration at which the effect is half-maximal. As a reminder, the MRT is the average time that molecules of a dose stay in the body. The term IC50 denotes the concentration at which inhibition is half-maximal. Low values mean greater potency, high ones weaker potency. The clearance is a measure of how efficiently the substance is removed, as volume per time. Read a low clearance as a low capacity for elimination. Usually Emax stands for the size of the effect at its maximum, as opposed to the concentration needed. What is called half-life is the time in which the quantity being followed falls by half.

Sequence of Cytochrome P450 3A4 (P08684 whole entry): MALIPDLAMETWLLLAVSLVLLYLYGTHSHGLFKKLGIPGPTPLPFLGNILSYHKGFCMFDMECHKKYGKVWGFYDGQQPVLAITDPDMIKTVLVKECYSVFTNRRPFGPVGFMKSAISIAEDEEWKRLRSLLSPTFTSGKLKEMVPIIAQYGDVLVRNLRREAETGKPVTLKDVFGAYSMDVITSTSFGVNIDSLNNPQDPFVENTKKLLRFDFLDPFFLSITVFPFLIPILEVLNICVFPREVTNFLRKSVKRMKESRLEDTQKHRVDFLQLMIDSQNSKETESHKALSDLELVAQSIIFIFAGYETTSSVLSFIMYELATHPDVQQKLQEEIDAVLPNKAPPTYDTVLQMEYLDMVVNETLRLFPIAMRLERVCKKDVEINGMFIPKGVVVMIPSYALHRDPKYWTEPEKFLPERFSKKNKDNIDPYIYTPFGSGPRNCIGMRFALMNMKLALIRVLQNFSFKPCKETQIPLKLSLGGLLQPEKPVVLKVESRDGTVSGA
Sequence of Cytochrome P450 2D6 (P10635 whole entry): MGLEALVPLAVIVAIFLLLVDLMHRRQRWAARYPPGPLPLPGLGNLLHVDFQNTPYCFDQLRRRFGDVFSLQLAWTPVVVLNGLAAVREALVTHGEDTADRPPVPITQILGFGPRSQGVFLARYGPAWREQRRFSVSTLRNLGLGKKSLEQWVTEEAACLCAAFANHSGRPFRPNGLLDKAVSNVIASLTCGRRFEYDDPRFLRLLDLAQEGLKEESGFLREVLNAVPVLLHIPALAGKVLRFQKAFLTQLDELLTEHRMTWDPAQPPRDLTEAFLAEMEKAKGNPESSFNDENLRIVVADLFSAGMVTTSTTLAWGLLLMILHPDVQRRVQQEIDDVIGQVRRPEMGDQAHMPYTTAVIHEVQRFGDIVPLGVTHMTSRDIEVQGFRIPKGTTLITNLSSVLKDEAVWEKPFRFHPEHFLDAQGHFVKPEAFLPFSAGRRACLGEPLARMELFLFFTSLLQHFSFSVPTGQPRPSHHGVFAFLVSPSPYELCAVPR
Sequence of Cytochrome P450 2C9 (P11712 whole entry): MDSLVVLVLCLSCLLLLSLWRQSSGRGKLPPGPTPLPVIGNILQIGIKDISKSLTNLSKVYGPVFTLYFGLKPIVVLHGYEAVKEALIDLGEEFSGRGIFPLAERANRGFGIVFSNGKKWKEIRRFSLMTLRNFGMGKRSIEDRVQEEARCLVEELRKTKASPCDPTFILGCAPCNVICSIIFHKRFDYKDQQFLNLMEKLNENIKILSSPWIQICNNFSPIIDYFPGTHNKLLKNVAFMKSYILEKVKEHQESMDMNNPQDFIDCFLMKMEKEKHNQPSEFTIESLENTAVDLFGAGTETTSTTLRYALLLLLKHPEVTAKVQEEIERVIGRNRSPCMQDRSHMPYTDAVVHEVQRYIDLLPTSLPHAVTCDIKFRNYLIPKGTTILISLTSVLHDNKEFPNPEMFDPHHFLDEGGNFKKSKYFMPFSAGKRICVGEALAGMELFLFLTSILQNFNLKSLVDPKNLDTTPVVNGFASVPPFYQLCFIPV
Sequence of CYP3A4 (P08684 whole entry): as the sequence (P08684 whole entry) above
Sequence of CYP2D6 (P10635 whole entry): as the sequence (P10635 whole entry) above

In the case of `Cc1cc(-c2c[nH]c(=O)c(NC(=O)[C@H](Cc3ccccc3)NCc3cscn3)c2)ccn1`, the inhibition at 3 µM amounted to 20% in series [1] and 22% in [8]. Also, the values for the remaining at 0.5 h in [2] and in series [12] were 10% and 11%, respectively. Further, in series [3], the bioavailability was found to be 19%. For the same compound, the EC50 is 67 nM in series [4] and 290 nM in series [9]. In addition, the Vd in series [5] turned out to be 0.75 L/kg. Further, the MRT in series [6] was 18 min. The half-inhibitory concentration (IC50) in series [7] and in [13] was above 30000 nM throughout. The compound also yielded a clearance in series [10] of 43.3 mL/min/kg. In addition, the values for the Emax in [11] and in series [14] were 97% and 90%, respectively.
Regarding `O=C(O)c1cc(NC(=O)[C@H](Cc2ccccc2)NCc2cscn2)cc(-c2ccncc2)c1`, the bioavailability in [3] came out at 0%. Further, the EC50 in series [4] was found to be 110 nM; in series [9], 480 nM. In [5], the Vd turned out to be 0.5 L/kg. The compound also displayed an MRT in [6] of 12 min. Moreover, the IC50 in series [7], in series [17] and in series [13] was above 30000 nM in each case. In series [15], this compound had a CLH of 18 µL/min. Besides, in series [16], the half-life turned out to be 39 min. In series [10], the clearance was 48.3 mL/min/kg. Besides, the remaining at 0.5 h in [12] is 74%.
